T cell HTS = modulators of CD8 T cell-vesicle binding, primary screen, mouse 2C CD8+ T cells, flow cytometry; 2C CD8+ T cell-vesicle binding; hits give low values; response (vesicle binding), % at 7 µM; 330,000 compounds, 0.068% hits; AID 2052, 2009;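 active = response, share of CD8 T cells binding vesicles, and their 90th percentile fluorescence all below set limits, cut at about 80% in these data, passing the limit was not always enough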;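 note: values below 100% mean blocked vesicle binding to the CD8+ T cells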
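Assay system – 2C mouse CD8+ T cells · Also added – QL9-loaded Drosophila micro-vesicles · Timing – Cell–vesicle co-incubation 1.5 h at 37 °C, staining 20 min on ice · Signal – flow cytometry of vesicle-bound cells · Measure – percent CD8+ FL2 mean versus row control · Controls – Peptide-free naked vesicles (low) and QL9 vesicles with 0.7% DMSO vehicle (high)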
Rce1 inhib = yeast Rce1p protease inhibitors, primary screen, biochemical, fluorescence, cell-free homogeneous; yeast membranes, quenched prenylated peptide cleavage fluorescence; calls only; 290,000 compounds, 0.27% hits; AID 2563, 2010;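 active = fall in fluorescence gain of 50% or more versus controls, with final raw signal at or below 3038400; inconclusive = same 50% fall but final raw signal above 3038400; inactive = fall in fluorescence gain under 50%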
MIN6 prolif = inducers of MIN6 beta-cell proliferation, primary screen, ATP luminescence, uHTS. AID 2380, 2010. MIN6 cells proliferation, ATPlite luminescence, 48 h; cells starved in 0.2% serum; 100% = growth in 10% serum. proliferation, % at 10 µM. 330,000 compounds, 0.29% hits;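 active = compounds whose signal lies at least 3.5 SD above the mean of all wells on their plate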
KLK7 zymogen act = proKLK7 zymogen activators, primary screen, biochemical, fluorescence intensity; Kallikrein-7 (Homo sapiens), P49862; purified proKLK7, EDANS-DABCYL substrate fluorescence; 100% is mature enzyme control, 0% vehicle; activation, % at 7 µM; 370,000 compounds, 0.9% hits;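 active = activation above the mean of all tested compounds plus 3 SD, computed per campaign excluding outliers beyond control limits, cut at about 13% in these data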
Target sequence (P49862 whole entry, looked up): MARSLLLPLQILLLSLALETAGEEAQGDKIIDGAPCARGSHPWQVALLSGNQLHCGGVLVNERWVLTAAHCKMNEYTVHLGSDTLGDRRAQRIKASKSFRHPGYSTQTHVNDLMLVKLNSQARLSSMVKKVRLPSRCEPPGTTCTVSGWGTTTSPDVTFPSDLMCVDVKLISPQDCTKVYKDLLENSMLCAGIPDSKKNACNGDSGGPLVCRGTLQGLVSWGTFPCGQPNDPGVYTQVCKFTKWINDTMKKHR
CR mimetic SO = reduction of superoxide in aged yeast, primary screen, HTS | 330,000 compounds, 0.18% hits | S. cerevisiae aged cells, superoxide DHE fluorescence; hits give low values | superoxide response (% of plate mean), % at 10 µM;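 active = superoxide response under a set limit, about three screen SD below normal, cut at about 65% in these data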;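 note: yeast aged for seven days with compound at 30 °C before DHE staining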
V-ATPase pHluor = regulators of yeast V-ATPase proton pumping, primary screen, pHLuorin cytosolic pH fluorescence; 350,000 compounds, 0.37% hits; AID 504577, 2011; S. cerevisiae; response, % at 10 µM; in the data active = response mostly above about 7.3%, no sharp cut-off; inactive = mostly below about 5.4%; note: actives read high
proKLK7 act conf = proKLK7 zymogen activators, confirmation, biochemical, fluorescence intensity, triplicate; shares compounds with KLK7 zymogen act; AID 686949, 2013; 3,200 compounds, 68% hits; activation, % at 7 µM; purified proKLK7, EDANS-DABCYL substrate fluorescence; scaled: vehicle 0, mature enzyme 100;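 active = activation, as change over the incubation, above the mean of all tested compounds plus 3 SD, cut at about 13% in these data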
EDANS interfere = EDANS-DABCYL substrate optical interference, artefact control for kallikrein-7 zymogen activator project, biochemical, fluorescence intensity, high throughput. shares compounds with KLK7 zymogen act. no enzyme, 4 h; solvent 0%, active enzyme control 100%. activation, % at 7 µM. 3,200 compounds, 80% hits;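 active = activation above the all-compound mean plus 3 SD, ignoring values outside control-based bounds, cut at about 4.8% in these data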;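 note: value is the 4 h activation minus the activation read at time zero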
EDANS interf = counter-screen for kallikrein-7 activators: EDANS-DABCYL interference, dose response; EDANS-DABCYL peptide fluorescence interference, no enzyme; EC50, µM; 250 compounds, 20% hits; shares compounds with KLK7 zymogen act; AID 720493;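 active = compounds that raise the fluorescence signal in this interference counterscreen, with EC50 at or below 10 µM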;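 note: intact quenched peptide substrate alone read at 355 nm excitation and 520 nm emission; signal is fluorescence gain from T0 to T4 after four hours at room temperature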
Numbers stand for hits; . = inactive; ? = inconclusive; / = no result given. This is a sample that favours compounds with a hit; in the whole collection about 1.9% have one here.

SMILES | T cell HTS | Rce1 inhib | MIN6 prolif | KLK7 zymogen act | CR mimetic SO | V-ATPase pHluor | proKLK7 act conf | EDANS interfere | others
COC(=O)c1nn(-c2ccc3c(c2)CCN3C(C)=O)cc1O | . | ? | . | 124 | . | . | 29 | 31
CCOc1ccccc1C(=O)N[C@H](C(=O)OCc1cc(=O)oc2cc(C)ccc12)C(C)C | . | . | . | . | . | . | / | /
COc1ccc(/C=C(/CC(=O)NCc2ccc(Cl)cc2)c2nc3ccccc3s2)cc1 | . | . | . | 28 | . | . | 68 | 57 | EDANS interf=2.4
Cc1ccc(N(CC(=O)Nc2ccc(-c3nc4ccc(C)cc4s3)cc2)S(C)(=O)=O)cc1 | . | . | . | . | . | . | / | /
CCCC1(C)Nc2ccccc2-c2nc3ccccc3n21 (stereo unspecified) | . | . | . | 63 | . | . | . | 7.1
CC(=O)c1ccc(-c2ccc(C(=O)NCC3CCCO3)o2)cc1 (stereo unspecified) | . | ? | . | 29 | . | . | 43 | 45
CCOC(=O)CCc1c(C)c2ccc3c(c2oc1=O)CN(CCCO)CO3 | . | . | . | 52 | . | . | 71 | 75
COc1ccc(-c2cc(C(=O)NC3CC3)c3ccccc3n2)cc1 | . | . | . | 42.3 | . | . | 25.3 | 15.4 | EDANS interf=.
CC(=O)Nc1ccc(NC(=O)C(C)OC(=O)CCc2c[nH]c3ccccc23)cc1 (stereo unspecified) | . | . | . | . | . | . | / | /
Nc1nc2sc3c(c2cc1C(=O)N1CCOCC1)CCCC3 | . | . | . | 13.5 | . | . | . | 14.4
COc1cccc(N2CC(=O)N(NC(=O)c3sc4nc(C)cc(C)c4c3N)CC2=O)c1 | . | . | . | 56.3 | . | . | 15.9 | 21.6
CNC(=O)c1ccc(-c2sc3nc(N4CCOCC4)c4c(c3c2N)CC(C)(C)OC4)o1 | . | / | . | . | . | . | / | /
c1csc(C2Nc3ccccc3-c3nc4ccccc4n32)c1 (stereo unspecified) | . | ? | . | 89.7 | . | . | 29.8 | 27.3
O=C(Nc1ccccc1C(=O)Nc1ccccc1C(=O)NCc1ccco1)c1ccco1 | . | . | . | 19.8 | . | . | . | .
COc1cc2cc(C(c3nnnn3C(C)(C)C)N3CCc4ccccc4C3)c(=O)[nH]c2cc1OC (stereo unspecified) | . | . | . | 25 | . | . | . | .
CC1CC(C)CN(C(=O)CCC(=O)Nc2nnc(C(C)C)s2)C1 (stereo unspecified) | . | . | . | . | . | . | / | /
CCCCOC(=O)Oc1ccc2c(=O)c(Oc3cc(C)cc(C)c3)coc2c1 | . | . | . | . | . | . | / | /
O=C(Nc1ccc(F)cc1)Nc1sccc1-c1nc2ccccc2s1 | . | . | . | 32 | . | . | . | .
Cc1nc(N2CCCCC2)c2c(C)c(C(=O)Nc3cccc(C(F)(F)F)c3)sc2n1 | . | . | . | . | . | . | / | /
CC(C)CNC(=O)C1CCN(c2ccc(S(=O)(=O)N3CCOCC3)cc2)CC1 | / | . | . | . | . | . | / | /
CNc1ccccc1C(=O)OCC(=O)N(CCOC)c1c(N)n(CC(C)C)c(=O)[nH]c1=O | . | . | . | 19.8 | . | . | 17.7 | 15.9
Cc1nn(CC(=O)c2ccc3c(c2)OCCO3)c(=O)c(C#N)c1C | . | / | . | . | . | . | / | /
CN1CCC(N2CCN(C3CN(Cc4cn(Cc5ccc(C(F)(F)F)cc5)nn4)S(=O)(=O)C3)CC2)CC1 (stereo unspecified) | / | / | / | . | / | / | / | /
CCN(CC)CCCNc1ccc2ncn3c4ccc(O)cc4c(=O)c1c23 | / | / | / | 71.0 | / | . | . | 28.4

Screening results from PubChem BioAssay.
